From ChEMBL document CHEMBL3867429, “Euphorbesulins A-P, Structurally Diverse Diterpenoids from Euphorbia esula” (J Nat Prod, 2016)

tested on: Plasmodium falciparum; assay: Antimalarial activity against chloroquine-resistant Plasmodium falciparum Dd2 after 72 hrs by SYBR green-based fluorescence assay; format: functional; settings: Dd2, 72 h
How it was run: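 Growth-inhibition assay of the chloroquine-resistant P. falciparum Dd2 strain over 72 h, read by SYBR Green fluorescence and run under a slightly modified published protocol. Artemisinin served as positive control.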

Point of comparison: C=C1[C@H](OC(=O)c2ccccc2)[C@@H](OC(C)=O)[C@@H](OC(C)=O)C(C)(C)/C=C/[C@H](C)C(=O)[C@@]2(OC(C)=O)C[C@H](C)[C@H](OC(C)=O)[C@@H]2[C@H]1OC(=O)c1ccccc1, IC50 0.12 µM. Against it:
- C=C1C[C@]2(O)C(=O)C(C)(C)C[C@H]2[C@@](C)(O)C(=O)[C@@]2(O)C[C@H](C)[C@H](OC(=O)c3ccccc3)[C@@H]2[C@H]1OC(C)=O — higher, > 5 µM
- C=C1C[C@]2(O)C(=O)C(C)(C)C[C@H]2[C@@](C)(O)C(=O)[C@@]2(O)C[C@H](C)[C@H](OC(=O)c3ccccc3)[C@@H]2[C@H]1OC(=O)[C@H](C)C(C)C — 20-fold higher, 2.41 µM
- C=C1[C@H](OC(=O)c2ccccc2)[C@@H](O)[C@@H](OC(C)=O)C(C)(C)/C=C/[C@H](C)C(=O)[C@@]2(OC(C)=O)C[C@H](C)[C@H](OC(C)=O)[C@@H]2[C@H]1OC(C)=O — higher, > 5 µM
- C=C1[C@H](OC(C)=O)[C@@H](OC(C)=O)[C@@H](OC(C)=O)C(C)(C)/C=C/[C@H](C)C(=O)[C@@]2(OC(C)=O)C[C@@](C)(OC(C)=O)[C@H](OC(=O)c3ccccc3)[C@@H]2[C@H]1OC(C)=O — higher, > 5 µM
- C=C1[C@H](OC(C)=O)[C@@H](OC(C)=O)[C@@H](OC(C)=O)C(C)(C)/C=C/[C@H](C)C(=O)[C@]2(OC(C)=O)[C@H]([C@@H](OC(C)=O)[C@@H](C)[C@H]2O)[C@H]1OC(=O)c1ccccc1 — higher, > 5 µM
- C=C1[C@H](OC(=O)c2ccccc2)[C@@H](O)[C@@H](OC(C)=O)C(C)(C)/C=C/[C@H](C)C(=O)[C@@]2(OC(C)=O)C[C@@](C)(OC(C)=O)[C@H](OC(C)=O)[C@@H]2[C@H]1OC(C)=O — higher, > 10 µM
- C=C1[C@H](OC(C)=O)[C@@H](OC(C)=O)[C@@H](OC(C)=O)C(C)(C)/C=C/[C@H](C)C(=O)[C@]2(OC(C)=O)[C@H]([C@@H](OC(=O)c3ccccc3)[C@@H](C)[C@H]2O)[C@H]1OC(C)=O — higher, > 5 µM
- C=C1[C@H](OC(C)=O)[C@@H](OC(C)=O)[C@@H](OC(C)=O)C(C)(C)/C=C/[C@H](C)C(=O)[C@]2(O)[C@H]([C@@H](OC(C)=O)[C@@H](C)[C@H]2OC(C)=O)[C@H]1OC(=O)c1ccccc1 — higher, > 5 µM
- C=C1[C@H](OC(=O)c2ccccc2)[C@@H](OC(C)=O)[C@@H](OC(C)=O)C(C)(C)/C=C/[C@H](C)C(=O)[C@]2(OC(C)=O)[C@H]([C@@H](OC(C)=O)[C@](C)(O)[C@H]2O)[C@H]1OC(=O)c1ccccc1 — higher, > 5 µM
- C=C1C[C@]2(O)C(=O)C(C)(C)C[C@H]2[C@@](C)(O)C(=O)[C@@]2(O)C[C@H](C)[C@H](OC(=O)c3ccccc3)[C@@H]2[C@H]1OC(=O)c1ccccc1 — higher, > 5 µM
- C[C@@H]1CC[C@H]2[C@@H](C)C(=O)O[C@@H]3O[C@@]4(C)CC[C@@H]1[C@]32OO4 [ARTEMISININ] — 17-fold lower, 0.007 µM
